# What was measured:
# [1] = Apparent permeability in MDCK2 cells; format: ADME, cell-based, Canis lupus familiaris, MDCK-II; details: dog, MDCK
# [2] = Intrinsic clearance in rat liver microsomes; format: ADME; details: read-out: CLH
# [3] = target: Cytochrome P450 2D6 (Homo sapiens, UniProt P10635); assay: Inhibition of CYP2D6 in human liver microsomes assessed as dextromethorphan O-demethylation; format: ADME
# [4] = (§1) Fraction unbound in Sprague-Dawley rat plasma at 1 mg/kg, iv and 2 mg/kg, po; format: ADME, organism-based; details: Sprague-Dawley, plasma
# [5] = Plasma clearance in Sprague-Dawley rat at 1 mg/kg, iv and 2 mg/kg, po; format: ADME, organism-based
# [6] = target: Beta-2 adrenergic receptor (Homo sapiens, UniProt P07550); assay: Displacement of [125I]-cyanopindolol from recombinant human beta-2 adrenergic receptor expressed in CHO cell membranes after 1 hr by scintillation counting analysis
# Sequence of Beta-2 adrenergic receptor (P07550 whole entry): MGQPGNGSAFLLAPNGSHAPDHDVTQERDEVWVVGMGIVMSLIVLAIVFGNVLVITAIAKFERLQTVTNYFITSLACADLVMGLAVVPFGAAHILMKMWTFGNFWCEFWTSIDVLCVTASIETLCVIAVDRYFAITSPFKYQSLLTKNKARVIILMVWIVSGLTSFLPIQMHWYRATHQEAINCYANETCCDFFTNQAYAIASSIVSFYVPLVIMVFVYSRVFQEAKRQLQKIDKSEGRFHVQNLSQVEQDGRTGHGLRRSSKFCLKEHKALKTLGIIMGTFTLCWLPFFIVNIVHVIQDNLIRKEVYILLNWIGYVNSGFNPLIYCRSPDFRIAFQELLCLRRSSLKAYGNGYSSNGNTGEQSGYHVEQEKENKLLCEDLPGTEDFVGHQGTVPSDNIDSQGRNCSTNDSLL
# [7] = Half life in Sprague-Dawley rat at 1 mg/kg, iv and 2 mg/kg, po; format: ADME, organism-based; details: in vivo
# [8] = target: Sodium channel protein type 5 subunit alpha (Homo sapiens, UniProt Q14524); assay: Inhibition of human NaV1.5
# [9] = target: Voltage-dependent L-type calcium channel subunit alpha-1C (Homo sapiens, UniProt Q13936); assay: Displacement of [3H]-diltiazem from human CaV1.2
# Sequence of Voltage-dependent L-type calcium channel subunit alpha-1C (Q13936 whole entry): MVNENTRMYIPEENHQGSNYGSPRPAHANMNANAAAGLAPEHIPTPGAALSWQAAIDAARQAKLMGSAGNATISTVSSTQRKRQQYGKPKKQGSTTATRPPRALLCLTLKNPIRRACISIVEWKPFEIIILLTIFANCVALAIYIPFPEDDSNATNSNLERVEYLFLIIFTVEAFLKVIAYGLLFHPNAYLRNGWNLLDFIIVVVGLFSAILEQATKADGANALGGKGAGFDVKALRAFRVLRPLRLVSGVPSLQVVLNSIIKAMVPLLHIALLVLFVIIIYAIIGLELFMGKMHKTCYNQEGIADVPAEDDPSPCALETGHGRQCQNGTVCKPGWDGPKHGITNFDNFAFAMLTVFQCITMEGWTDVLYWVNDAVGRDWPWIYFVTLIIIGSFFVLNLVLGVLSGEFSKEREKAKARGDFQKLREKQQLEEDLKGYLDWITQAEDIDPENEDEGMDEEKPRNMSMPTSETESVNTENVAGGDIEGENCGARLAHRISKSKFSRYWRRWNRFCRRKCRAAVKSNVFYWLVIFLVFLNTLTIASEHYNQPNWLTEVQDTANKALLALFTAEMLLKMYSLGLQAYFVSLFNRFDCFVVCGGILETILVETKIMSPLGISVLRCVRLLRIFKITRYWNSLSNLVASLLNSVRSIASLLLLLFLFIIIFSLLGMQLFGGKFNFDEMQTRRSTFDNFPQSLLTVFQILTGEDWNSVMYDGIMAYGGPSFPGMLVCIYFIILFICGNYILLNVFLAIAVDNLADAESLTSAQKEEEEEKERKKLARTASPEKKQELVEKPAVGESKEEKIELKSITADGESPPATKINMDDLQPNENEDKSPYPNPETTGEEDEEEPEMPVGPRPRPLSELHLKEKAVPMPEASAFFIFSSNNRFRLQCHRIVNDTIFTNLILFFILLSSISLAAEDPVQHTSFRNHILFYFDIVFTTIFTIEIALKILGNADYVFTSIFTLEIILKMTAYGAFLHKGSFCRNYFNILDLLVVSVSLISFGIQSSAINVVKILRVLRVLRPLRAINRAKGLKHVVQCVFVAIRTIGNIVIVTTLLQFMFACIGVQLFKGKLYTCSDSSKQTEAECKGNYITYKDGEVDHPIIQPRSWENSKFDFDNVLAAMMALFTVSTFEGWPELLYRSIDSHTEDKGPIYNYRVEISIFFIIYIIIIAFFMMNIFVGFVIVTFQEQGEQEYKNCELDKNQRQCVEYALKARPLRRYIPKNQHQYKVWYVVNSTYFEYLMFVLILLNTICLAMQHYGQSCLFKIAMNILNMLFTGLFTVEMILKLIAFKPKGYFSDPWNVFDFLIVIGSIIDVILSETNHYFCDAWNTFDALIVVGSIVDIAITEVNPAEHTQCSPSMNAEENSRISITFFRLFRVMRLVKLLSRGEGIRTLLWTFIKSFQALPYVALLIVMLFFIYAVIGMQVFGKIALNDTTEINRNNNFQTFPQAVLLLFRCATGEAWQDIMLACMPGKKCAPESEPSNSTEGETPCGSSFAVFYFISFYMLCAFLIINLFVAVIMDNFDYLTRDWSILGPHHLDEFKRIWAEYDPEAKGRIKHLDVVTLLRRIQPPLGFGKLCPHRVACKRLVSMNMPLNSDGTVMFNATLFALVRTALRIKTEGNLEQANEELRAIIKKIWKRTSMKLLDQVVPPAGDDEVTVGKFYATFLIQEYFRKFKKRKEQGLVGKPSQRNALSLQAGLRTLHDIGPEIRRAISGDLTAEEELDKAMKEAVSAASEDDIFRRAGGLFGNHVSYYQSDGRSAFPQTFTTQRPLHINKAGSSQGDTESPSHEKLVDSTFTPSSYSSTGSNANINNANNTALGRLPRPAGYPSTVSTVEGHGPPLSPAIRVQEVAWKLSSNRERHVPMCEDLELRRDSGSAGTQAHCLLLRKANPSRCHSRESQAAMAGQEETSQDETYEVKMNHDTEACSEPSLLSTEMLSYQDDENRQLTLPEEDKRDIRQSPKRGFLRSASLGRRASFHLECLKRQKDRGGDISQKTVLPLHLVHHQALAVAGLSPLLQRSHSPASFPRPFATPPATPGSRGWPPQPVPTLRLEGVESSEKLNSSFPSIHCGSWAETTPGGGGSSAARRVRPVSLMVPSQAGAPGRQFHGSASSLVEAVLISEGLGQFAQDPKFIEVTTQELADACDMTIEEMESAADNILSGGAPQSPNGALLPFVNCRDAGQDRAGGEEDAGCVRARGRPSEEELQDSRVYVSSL
# [10] = target: Beta-1 adrenergic receptor (Homo sapiens, UniProt P08588); assay: Displacement of [125I]-cyanopindolol from recombinant human beta-1 adrenergic receptor expressed in CHO cell membranes after 1 hr by scintillation counting analysis
# [11] = target: T1, Beta-3 adrenergic receptor (Homo sapiens, UniProt P13945); assay: Agonist activity at human beta-3 adrenergic receptor expressed in CHO cells assessed as increase in intracellular cAMP accumulation at 10^-10 to 10^-5 M after 30 mins by time-resolved fluorescence assay relative to R-(-)isoproterenol; format: functional, cell-based
# Summary of the method: (§2)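 CHO cells stably transfected with cloned β3-AR, harvested after 3 days subculture with enzyme-free dissociation, 6000 cells in HBSS with 5 mM HEPES, 0.1% BSA and 0.6 mM IBMX. Ligand at 10⁻¹⁰ to 10⁻⁵ M final, 30 min room temperature with labeled cAMP antibody; LANCE TR-FRET read after 1 h detection, cAMP from standard curve.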
# [12] = target: Sodium-dependent serotonin transporter (Homo sapiens, UniProt P31645); assay: Inhibition of human SERT expressed in HEK293 cells incubated for 30 mins prior to fluorescent substrate addition measured after 30 mins by fluorescent dye uptake assay; format: cell-based
# Summary of the method: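 HEK293 stably expressing human SERT, 20000 cells/well plated overnight at 37 °C, then in HBSS with 20 mM HEPES and 0.1% BSA. Compound added from 100× DMSO stock, 30 min at 37 °C, then fluorescent transporter substrate for 30 more min. Fluorescence read at 440/520 nm, normalized to DMSO (0%) and 10 μM fluoxetine (100%), four-parameter fit for IC50.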
# [13] = target: Cytochrome P450 3A4 (Homo sapiens, UniProt P08684); assay: Inhibition of CYP3A4 in human liver microsomes assessed as testosterone 6beta-hydroxylation; format: ADME
# [14] = target: Cytochrome P450 2C9 (Homo sapiens, UniProt P11712); assay: Inhibition of CYP2C9 in human liver microsomes assessed as diclofenac alpha'-hydroxylation; format: ADME
# Sequence of Cytochrome P450 2C9 (P11712 whole entry): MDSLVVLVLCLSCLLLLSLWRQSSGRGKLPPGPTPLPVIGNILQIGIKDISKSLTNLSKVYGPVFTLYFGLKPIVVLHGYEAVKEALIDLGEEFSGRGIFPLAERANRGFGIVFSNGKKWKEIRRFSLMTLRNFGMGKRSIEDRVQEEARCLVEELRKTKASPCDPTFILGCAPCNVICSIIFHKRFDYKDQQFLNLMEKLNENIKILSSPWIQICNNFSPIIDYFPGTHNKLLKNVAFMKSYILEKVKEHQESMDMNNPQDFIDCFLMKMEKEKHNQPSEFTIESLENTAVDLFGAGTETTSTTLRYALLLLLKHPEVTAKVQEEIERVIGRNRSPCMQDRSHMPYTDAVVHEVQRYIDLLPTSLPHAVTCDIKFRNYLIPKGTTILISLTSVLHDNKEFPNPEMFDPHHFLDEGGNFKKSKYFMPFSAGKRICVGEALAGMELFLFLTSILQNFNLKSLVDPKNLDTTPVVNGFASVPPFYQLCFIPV
# [15] = target: Beta-3 adrenergic receptor (Rattus norvegicus) (UniProt P26255); assay: Agonist activity at rat beta-3 adrenergic receptor expressed in CHO cells assessed as increase in intracellular cAMP accumulation at 10^-10 to 10^-5 M after 30 mins by time-resolved fluorescence assay relative to R-(-)isoproterenol; format: functional, cell-based; summary of the method: as §2
# [16] = target: T1, Beta-3 adrenergic receptor; assay: Agonist activity at human beta-3 adrenergic receptor expressed in CHO cells assessed as increase in intracellular cAMP accumulation after 30 mins by time-resolved fluorescence assay; format: functional, cell-based; summary of the method: as §2
# [17] = target: Beta-3 adrenergic receptor (Canis lupus familiaris, UniProt O02662); assay: Agonist activity at dog beta-3 adrenergic receptor expressed in CHO cells assessed as increase in intracellular cAMP accumulation after 30 mins by time-resolved fluorescence assay; format: functional, cell-based; summary of the method: as §2
# [18] = target: Voltage-gated inwardly rectifying potassium channel KCNH2 (Homo sapiens, UniProt Q12809); assay: Inhibition of human ERG
# Sequence of Voltage-gated inwardly rectifying potassium channel KCNH2 (Q12809 whole entry): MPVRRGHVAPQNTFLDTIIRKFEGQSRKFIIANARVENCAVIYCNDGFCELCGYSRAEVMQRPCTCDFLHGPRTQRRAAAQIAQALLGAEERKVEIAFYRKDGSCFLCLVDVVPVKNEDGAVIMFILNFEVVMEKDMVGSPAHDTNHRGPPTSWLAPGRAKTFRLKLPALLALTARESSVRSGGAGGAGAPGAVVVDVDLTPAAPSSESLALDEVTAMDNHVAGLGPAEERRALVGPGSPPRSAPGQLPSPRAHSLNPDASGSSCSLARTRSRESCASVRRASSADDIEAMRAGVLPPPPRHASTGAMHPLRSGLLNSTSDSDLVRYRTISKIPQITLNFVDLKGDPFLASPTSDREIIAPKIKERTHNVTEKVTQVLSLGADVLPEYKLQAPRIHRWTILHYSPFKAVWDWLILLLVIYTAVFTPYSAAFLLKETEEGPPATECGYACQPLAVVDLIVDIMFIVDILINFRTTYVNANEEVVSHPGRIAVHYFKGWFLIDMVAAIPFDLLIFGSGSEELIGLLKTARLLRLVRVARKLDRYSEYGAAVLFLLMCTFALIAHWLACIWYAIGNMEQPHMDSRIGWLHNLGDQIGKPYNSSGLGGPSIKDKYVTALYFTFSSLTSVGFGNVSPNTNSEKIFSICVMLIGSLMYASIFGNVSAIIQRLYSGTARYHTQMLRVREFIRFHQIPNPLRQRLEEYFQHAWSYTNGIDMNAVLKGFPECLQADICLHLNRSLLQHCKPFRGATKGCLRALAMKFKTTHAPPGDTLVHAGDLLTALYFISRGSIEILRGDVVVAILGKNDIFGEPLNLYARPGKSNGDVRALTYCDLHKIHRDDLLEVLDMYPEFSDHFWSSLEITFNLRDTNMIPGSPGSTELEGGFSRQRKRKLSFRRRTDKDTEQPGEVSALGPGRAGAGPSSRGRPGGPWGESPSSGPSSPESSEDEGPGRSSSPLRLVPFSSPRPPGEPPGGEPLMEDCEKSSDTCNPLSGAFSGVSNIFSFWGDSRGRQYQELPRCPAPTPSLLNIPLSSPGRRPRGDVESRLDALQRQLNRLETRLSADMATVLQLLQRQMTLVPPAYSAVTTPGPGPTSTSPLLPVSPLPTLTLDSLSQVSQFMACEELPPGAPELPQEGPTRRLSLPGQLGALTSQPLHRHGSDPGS
# [19] = Oral bioavailability in Sprague-Dawley rat at 2 mg/kg; format: ADME, organism-based; details: in vivo
# [20] = target: Beta-3 adrenergic receptor (Macaca mulatta, UniProt Q28524); assay: Agonist activity at rhesus monkey beta-3 adrenergic receptor expressed in CHO cells assessed as increase in intracellular cAMP accumulation after 30 mins by time-resolved fluorescence assay; format: functional, cell-based; summary of the method: as §2
# [21] = target: Beta-3 adrenergic receptor (Canis lupus familiaris) (UniProt O02662); assay: Agonist activity at dog beta-3 adrenergic receptor expressed in CHO cells assessed as increase in intracellular cAMP accumulation at 10^-10 to 10^-5 M after 30 mins by time-resolved fluorescence assay relative to R-(-)isoproterenol; format: functional, cell-based; summary of the method: as §2
# [22] = target: Beta-3 adrenergic receptor (Rattus norvegicus, UniProt P26255); assay: Agonist activity at rat beta-3 adrenergic receptor expressed in CHO cells assessed as increase in intracellular cAMP accumulation after 30 mins by time-resolved fluorescence assay; format: functional, cell-based; summary of the method: as §2
# [23] = target: Beta-3 adrenergic receptor (Macaca mulatta) (UniProt Q28524); assay: Agonist activity at rhesus monkey beta-3 adrenergic receptor expressed in CHO cells assessed as increase in intracellular cAMP accumulation at 10^-10 to 10^-5 M after 30 mins by time-resolved fluorescence assay relative to R-(-)isoproterenol; format: functional, cell-based; summary of the method: as §2
# [24] = species: Homo sapiens; assay: Selectivity ratio of IC50 for human SERT to EC50 for human beta-3 adrenergic receptor
# [25] = Fraction unbound in rhesus monkey plasma at 1 mg/kg, iv and 2 mg/kg, po; format: ADME, organism-based, Macaca mulatta
# [26] = system: Plasma; assay: Unbound plasma concentration in acetic acid-induced Sprague-Dawley rat bladder hyperactivity model at 3 mg/kg, iv administered as 1 to 2 hrs infusion; format: ADME, organism-based; set-up: dose 3 mg/kg, route intravenous; details: in vivo
# [27] = system: Rattus norvegicus; assay: Reduction of micturition pressure in iv dosed acetic acid-induced Sprague-Dawley rat bladder hyperactivity model administered as 1 to 2 hrs infusion; format: functional, organism-based
# [28] = Fraction unbound in Beagle dog plasma at 1 mg/kg, iv and 2 mg/kg, po; format: ADME, organism-based, Canis lupus familiaris
# [29] = Oral bioavailability in Beagle dog at 2 mg/kg; format: ADME, organism-based, Canis lupus familiaris; details: in vivo
# [30] = Plasma clearance in Beagle dog at 1 mg/kg, iv and 2 mg/kg, po; format: ADME, organism-based, Canis lupus familiaris
# [31] = Intrinsic clearance in monkey liver microsomes; format: ADME, Macaca mulatta, Microsome; details: rhesus monkey, read-out: CLH
# [32] = system: Rattus norvegicus; assay: Reduction of micturition pressure at 27 uM unbound plasma level in acetic acid-induced Sprague-Dawley rat bladder hyperactivity model at 10 mg/kg, iv administered as 1 to 2 hrs infusion relative to vehicle-treated control; format: functional; set-up: scale not given: the % may be the effect or the level left
# [33] = Intrinsic clearance in dog liver microsomes; format: ADME, Canis lupus familiaris; details: read-out: CLH
# [34] = Oral bioavailability in rhesus monkey at 2 mg/kg; format: ADME, organism-based, Macaca mulatta; details: in vivo
# [35] = system: Plasma; assay: Unbound plasma concentration in acetic acid-induced Sprague-Dawley rat bladder hyperactivity model at 1 mg/kg, iv administered as 1 to 2 hrs infusion; format: ADME, organism-based; set-up: dose 1 mg/kg, route intravenous; details: in vivo
# [36] = Lipophilicity, log D of the compound at pH 7.3; format: physicochemical; details: buffer
# [37] = Half life in Beagle dog at 1 mg/kg, iv and 2 mg/kg, po; format: ADME, organism-based, Canis lupus familiaris; details: in vivo
# [38] = Half life in rhesus monkey at 1 mg/kg, iv and 2 mg/kg, po; format: ADME, organism-based, Macaca mulatta; details: in vivo
# [39] = Plasma clearance in rhesus monkey at 1 mg/kg, iv and 2 mg/kg, po; format: ADME, organism-based, Macaca mulatta
# [40] = Intrinsic clearance in human liver microsomes; format: ADME; details: read-out: CLH
# [41] = system: Plasma; assay: Unbound plasma concentration in acetic acid-induced Sprague-Dawley rat bladder hyperactivity model at 10 mg/kg, iv administered as 1 to 2 hrs infusion; format: ADME, organism-based; set-up: dose 10 mg/kg, route intravenous; details: in vivo
# [42] = system: Plasma; assay: as §1; format: ADME, organism-based; details: in vivo, BLD = below limit of detection
# Sequence of Cytochrome P450 2D6 (P10635 whole entry): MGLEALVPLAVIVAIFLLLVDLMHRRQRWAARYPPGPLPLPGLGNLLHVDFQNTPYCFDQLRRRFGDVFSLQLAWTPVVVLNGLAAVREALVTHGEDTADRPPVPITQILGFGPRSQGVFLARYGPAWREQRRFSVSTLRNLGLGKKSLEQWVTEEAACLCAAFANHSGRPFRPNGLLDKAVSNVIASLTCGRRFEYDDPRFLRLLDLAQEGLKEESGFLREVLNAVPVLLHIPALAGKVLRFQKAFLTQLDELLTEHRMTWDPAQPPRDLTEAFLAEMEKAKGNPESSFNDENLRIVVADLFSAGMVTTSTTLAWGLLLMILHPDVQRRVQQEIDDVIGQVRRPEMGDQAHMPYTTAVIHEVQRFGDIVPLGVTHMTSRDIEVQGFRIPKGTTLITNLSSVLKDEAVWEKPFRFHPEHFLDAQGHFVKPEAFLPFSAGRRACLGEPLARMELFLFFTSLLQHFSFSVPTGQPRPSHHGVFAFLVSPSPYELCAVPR
compound,measurement,setting,value
"Nc1nc(CC(=O)Nc2ccc(C[C@@H]3CCC([C@H](O)c4ccccc4)N3)cc2)cs1 (single isomer, unassigned)",Papp,[1],5 ×10⁻⁶ cm/s
same,CLint scaled,[2],38 mL/min/kg
same,IC50,[3],2.2 µM
same,fraction unbound,[4],0.06
same,clearance,[5],11 mL/min/kg
same,IC50,[6],> 20 µM
same,half-life,[7],8 h
same,IC50,[8],> 30 µM
same,IC50,[9],8.2 µM
same,IC50,[10],> 20 µM
same,Activity,[11],92%
same,IC50,[12],1.61 µM
same,IC50,[13],> 100 µM
same,IC50,[14],> 100 µM
Nc1nc2c(s1)CC[C@H]2C(=O)Nc1ccc(C[C@@H]2CC[C@H]([C@H](O)c3ccccc3)N2)cc1,Papp,[1],5 ×10⁻⁶ cm/s
same,CLint scaled,[2],59 mL/min/kg
same,Activity,[15],100%
same,IC50,[3],18.3 µM
same,EC50,[16],0.00015 µM
same,fraction unbound,[4],0.18
same,EC50,[17],0.00019 µM
same,clearance,[5],50 mL/min/kg
same,IC50,[18],12.7 µM
same,IC50,[6],> 20 µM
same,half-life,[7],4 h
same,IC50,[8],5.6 µM
same,IC50,[9],> 30 µM
same,bioavailability,[19],6%
same,EC50,[20],0.06 nM
same,Activity,[21],102%
same,IC50,[10],> 20 µM
same,Activity,[11],91%
same,IC50,[12],1.22 µM
same,IC50,[13],86 µM
same,IC50,[14],> 100 µM
same,EC50,[22],0.0013 µM
same,Activity,[23],78%
Cc1nc2c(s1)CC[C@H]2C(=O)Nc1ccc(C[C@@H]2CC[C@H]([C@H](O)c3cccnc3)N2)cc1,Papp,[1],17 ×10⁻⁶ cm/s
same,CLint scaled,[2],62 mL/min/kg
same,IC50,[3],> 100 µM
same,EC50,[16],0.00115 µM
same,fraction unbound,[4],0.11
same,clearance,[5],25 mL/min/kg
same,IC50,[18],12 µM
same,IC50,[6],> 20 µM
same,half-life,[7],1 h
same,IC50,[8],> 30 µM
same,IC50,[9],> 30 µM
same,bioavailability,[19],46%
same,IC50,[10],> 20 µM
same,Activity,[11],89%
same,IC50,[12],0.089 µM
same,IC50,[13],41.8 µM
same,Ratio IC50/EC50,[24],77
same,IC50,[14],67.2 µM
O=C(Nc1ccc(C[C@@H]2CC[C@H]([C@H](O)c3cccnc3)N2)cc1)[C@@H]1CCc2ccnn21,Papp,[1],6 ×10⁻⁶ cm/s
same,CLint scaled,[2],55 mL/min/kg
same,Activity,[15],98%
same,IC50,[3],> 100 µM
same,fraction unbound,[25],1
same,EC50,[16],0.0037 µM
same,fraction unbound,[4],0.36
same,Cp(f),[26],7.6 µM
same,Activity,[27],Dose-dependent effect
same,EC50,[17],0.022 µM
same,clearance,[5],24 mL/min/kg
same,fraction unbound,[28],0.7
same,bioavailability,[29],100%
same,clearance,[30],34 mL/min/kg
same,CLint scaled,[31],261 mL/min/kg
same,IC50,[18],> 30 µM
same,Activity,[32],69%
same,CLint scaled,[33],31 mL/min/kg
same,bioavailability,[34],11%
same,IC50,[6],> 20 µM
same,Cp(f),[35],2 µM
same,half-life,[7],3 h
same,IC50,[8],> 30 µM
same,IC50,[9],> 30 µM
same,logD,[36],0.9
same,bioavailability,[19],35%
same,EC50,[20],4.7 nM
same,Activity,[21],86%
same,half-life,[37],8 h
same,half-life,[38],4 h
same,IC50,[10],> 20 µM
same,Activity,[11],84%
same,IC50,[12],0.898 µM
same,clearance,[39],36 mL/min/kg
same,IC50,[13],> 100 µM
same,Ratio IC50/EC50,[24],243
same,IC50,[14],> 100 µM
same,CLint scaled,[40],19 mL/min/kg
same,EC50,[22],0.434 µM
same,Activity,[23],93%
same,Cp(f),[41],26.8 µM
Nc1nc2c(s1)CC[C@H]2C(=O)Nc1ccc(C[C@@H]2CC[C@H]([C@H](O)c3cccnc3)N2)cc1,Papp,[1],< 1 ×10⁻⁶ cm/s
same,CLint scaled,[2],57 mL/min/kg
same,EC50,[16],0.00037 µM
same,Fu,[42],BLD
same,clearance,[5],32 mL/min/kg
same,IC50,[6],> 20 µM
same,half-life,[7],4 h
same,bioavailability,[19],0%
same,IC50,[10],> 20 µM
same,Activity,[11],101%
